In ChEMBL document CHEMBL3992510, “Urea Derivatives of 2-Aryl-benzothiazol-5-amines: A New Class of Potential Drugs for Human African Trypanosomiasis” (J Med Chem, 2017):
The source made the active and inactive calls. No cut-off for these calls is given here.

How the values were obtained:
Liver [1] = assay: Half life in mouse liver microsomes at 1.5 uM in presence of NADPH by liquid chromatography/tandem mass spectrometric analysis; assay type: ADME, microsome
[2] = Stability in mouse liver microsomes assessed as compound remaining at 1.5 uM in presence of NADPH measured after 5 mins by liquid chromatography/tandem mass spectrometric analysis; assay type: ADME, microsome; conditions: read-out: Stability
Liver [3] = assay: Half life in human liver microsomes at 1.5 uM in presence of NADPH by liquid chromatography/tandem mass spectrometric analysis; assay type: ADME, microsome
[4] = Stability in human liver microsomes assessed as compound remaining at 1.5 uM in presence of NADPH measured after 5 mins by liquid chromatography/tandem mass spectrometric analysis; assay type: ADME, microsome; conditions: read-out: Stability
Method in brief: (§1)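 Pooled liver microsomes (0.5 mg/mL) are preincubated 5 min at 37 °C in 0.16 M KH2PO4 with 1 mM NADPH, then test compound is added at 1.5 μM. Aliquots are quenched with 4 volumes of acetonitrile at 0, 5, 10, 15, 30 and 60 min and analyzed by LC-MS/MS. Percent remaining at 5 or 60 min is given when t1/2 is outside the 5–60 min range. Controls: testosterone, dextromethorphan.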

[5] = test system: Trypanosoma brucei brucei; assay: Anti-parasitic activity against Trypanosoma brucei brucei TREU667 infected in mouse assessed as reduction in parasitemia at 10 mg/kg, ip bid administered on day 21 to 30 post infection measured on day 180 by microscopic method; assay type: functional, organism-based
[6] = Cmax in mouse at 50 mg/kg, po administered as single dose via gavage as 7% Tween 80/3% EtOH/5% DMSO formulation by liquid chromatography/tandem mass spectrometric analysis; assay type: ADME, organism-based; parameters: dose 50 mg/kg, route oral; conditions: in vivo
Method in brief: (§2)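 Single oral gavage dose of 50 mg/kg to groups of three mice, vehicle as in the line. Tail blood of 40 μL is taken into heparinized capillaries at time points out to as much as 32 h. It is spotted on dried-blood cards and quantified by LC-MS/MS. Values are means ± SEM of three mice.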

[7] = test system: Trypanosoma brucei brucei; assay: Antitrypanosomal activity against Trypanosoma brucei brucei BF427 assessed as growth inhibition measured after 48 hrs by Alamar blue assay; assay type: functional; conditions: BF427, 48 h
Method in brief: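 Bloodstream-form parasites in HMI-9 medium are exposed to serial compound dilutions in triplicate. Viability is read with Alamar Blue at 48 h. EC50 and EC90 come from nonlinear regression. Pentamidine isethionate is the control.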

HepG2 = assay: Cytotoxicity against human HepG2 cells assessed as growth inhibition after 48 hrs by Alamar blue assay; assay type: cell-based; conditions: for EC50: Homo sapiens, HepG2, 48 h; for EC90: human, hepg2, 48 h
Method in brief: (§3)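 CRL-8155 lymphoblasts or HepG2 hepatocellular carcinoma cells are exposed 48 h to serial compound dilutions in quadruplicate. Growth is read with Alamar Blue, and 50% and 90% inhibitory concentrations come from nonlinear regression. Quinacrine is the control.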

[8] = Selectivity index, ratio of EC50 for human HepG2 cells to EC50 for Trypanosoma brucei brucei BF427; assay type: toxicity; conditions: read-out: Ratio EC50
[9] = Selectivity index, ratio of EC50 for human CRL8155 cells to EC50 for Trypanosoma brucei brucei BF427; assay type: toxicity; conditions: read-out: Ratio EC50
[10] = Cytotoxicity against human CRL8155 cells assessed as growth inhibition after 48 hrs by Alamar blue assay; assay type: cell-based; conditions: for EC50: Homo sapiens, CRL8155, 48 h; for EC90: human, crl8155, 48 h; method in brief: as §3
[11] = Stability in mouse liver microsomes assessed as compound remaining at 1.5 uM in presence of NADPH measured after 60 mins by liquid chromatography/tandem mass spectrometric analysis; assay type: ADME, microsome; conditions: read-out: Stability; method in brief: as §1
[12] = Stability in human liver microsomes assessed as compound remaining at 1.5 uM in presence of NADPH measured after 60 mins by liquid chromatography/tandem mass spectrometric analysis; assay type: ADME, microsome; conditions: read-out: Stability; method in brief: as §1
[13] = AUC (0 to infinity) in mouse at 50 mg/kg, po administered as single dose via gavage as 7% Tween 80/3% EtOH/5% DMSO formulation by liquid chromatography/tandem mass spectrometric analysis; assay type: ADME, organism-based; parameters: dose 50 mg/kg, route oral, time infinity; conditions: in vivo; method in brief: as §2
[14] = Drug level in mouse plasma at 5 mg/kg, ip administered as single dose measured at 1 hr post dose by liquid chromatography/tandem mass spectrometric analysis; assay type: ADME, organism-based
Method in brief: (§4)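 Single ip dose of 5 mg/kg in 5% DMSO/7% Tween 80/3% EtOH in 0.9% saline, three mice per compound (six for one compound). At 1 h, plasma is separated by centrifugation and brain homogenized in acetonitrile. Both are quantified by LC-MS/MS, with brain corrected for 3% v/w blood. Brain/plasma ratio is reported as mean ± SEM.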

[15] = Drug level in mouse brain at 5 mg/kg, ip administered as single dose measured at 1 hr post dose by liquid chromatography/tandem mass spectrometric analysis; assay type: ADME, organism-based; conditions: read-out: Drug uptake; method in brief: as §4
[16] = Ratio of drug level in brain to plasma in mouse at 5 mg/kg, ip administered as single dose measured at 1 hr post dose by liquid chromatography/tandem mass spectrometric analysis; assay type: ADME, organism-based; method in brief: as §4

Row | Structure (SMILES) | t1/2 (Liver [1]) | remaining at 5 min, 1.5 µM [2] | t1/2 (Liver [3]) | remaining at 5 min, 1.5 µM [4] | Activity [5] | Cmax [6] | EC50 [7] | EC90 [7] | EC50 (HepG2) | EC90 (HepG2) | selectivity ratio [8] | selectivity ratio [9] | EC50 [10] | remaining at 1 h, 1.5 µM [11] | remaining at 1 h, 1.5 µM [12] | AUC(0-inf) [13] | concentration at 1 h [14] | concentration at 1 h [15] | BPR [16] | EC90 [10]
1 | O=C(NCCc1nc(-c2ccc(F)cc2F)cs1)N1CCCCC1 | < 5 min | 0% | < 5 min | 46% | – | – | – | – | – | – | – | – | – | – | – | – | – | – | – | –
2 | N=C(N)c1ccc(/N=N/Nc2ccc(C(=N)N)cc2)cc1 | – | – | – | – | inactive | – | – | – | – | – | – | – | – | – | – | – | – | – | – | –
3 | O=C(Nc1ccc2sc(-c3ccc(F)c(F)c3)nc2c1)N1CCC(F)C1 (stereo not given) | > 60 min | – | > 60 min | – | – | 10 µM | 0.0519 µM | 0.0919 µM | > 50 µM | > 50 µM | > 963 | > 963 | > 50 µM | 52% | 99% | 108 µM·h | 3.26 µM | 5.48 µM | 2.11 | –
4 | O=C(Nc1ccc2sc(-c3ccc(F)c(F)c3)nc2c1)N1CCCC1 | 14 min | – | – | – | – | – | 0.0918 µM | 0.181 µM | > 50 µM | > 50 µM | > 545 | 369 | 33.9 µM | – | 66% | 7.39 µM·h | 2.61 µM | 4.25 µM | – | > 50 µM
5 | O=C(N/C=C/c1nc(-c2cccc(F)c2)cs1)N1CCCCC1 | 13 min | – | < 5 min | 28% | – | – | 0.0946 µM | 0.216 µM | > 50 µM | > 50 µM | > 529 | > 529 | > 50 µM | – | – | – | – | – | – | > 50 µM
6 | O=C(Nc1ccc2sc(-c3ccc(F)c(F)c3)nc2c1)N1C[C@@H](F)[C@H](F)C1 | – | – | – | – | – | – | 0.114 µM | 0.747 µM | > 50 µM | > 50 µM | > 439 | > 238 | 27.1 µM | 67% | 96% | 225 µM·h | 2.19 µM | 16.2 µM | 7.71 | > 50 µM
7 | CC1CCCCN1C(=O)NCCc1nc(-c2cccc(F)c2)cs1 (stereo not given) | < 5 min | 21% | < 5 min | 3.9% | – | – | 0.037 µM | 0.0586 µM | > 50 µM | > 50 µM | > 1350 | > 1350 | > 50 µM | – | – | – | – | – | – | > 50 µM
8 | O=C(NCCc1nc(-c2ccc(F)c(F)c2)cs1)N1CCCCC1 | < 5 min | 0% | < 5 min | 22% | – | – | – | – | – | – | – | – | – | – | – | – | – | – | – | –
